This passage reports Activity, AD50 and Ki results from ChEMBL document CHEMBL1143907, “Synthesis, nicotinic acetylcholine receptor binding, and pharmacological properties of 3'-(substituted phenyl)deschloroepibatidine analogs” (Bioorg Med Chem, 2008).

The subject of test [1] is Mus musculus. Briefly: Effect on rectal temperature in mouse at 500 […], sc. The format is functional. The conditions noted are these: route subcutaneous. An outline of the steps: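 Rectal temperature was read with a thermistor probe inserted 24 mm, just before and at several times after sc saline or analog. The pre/post difference was calculated per mouse. Laboratory ambient temperature was 21–24 °C.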

Test [2] concerns Mus musculus. Nature of the test: Inhibition of nicotine-induced antinociception in sc dosed acute pain mouse model by hot plate method. The format is functional.
Test [3] has as its system Mus musculus. Nature of the test: Antinociceptive activity in acute pain mouse model at 10 mg/kg, sc by hot plate method. In kind it is functional. The conditions noted are these: route subcutaneous. An outline of the steps: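 Mice were placed in a 10-cm glass cylinder on a hot plate held at 55.0 °C. Two control latencies, at least 10 min apart, were taken per mouse (normal 8–12 s). The endpoint was a jump or paw lick, and animals were tested 5 min after sc injection. Response was expressed as %MPE from test, control and maximum latencies. ED50 values are given with confidence limits, or as percent effect at a dose.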
On the technique in general: Thermal pain tests record how soon the animal reacts.

Test [4] has as its target Neuronal acetylcholine receptor; alpha4/beta2 (Rattus norvegicus, UniProt P09483+P12390). Nature of the test: Displacement of [3H]epibatidine from alpha-4-beta-2 nAChR in rat cerebral cortex. The format is tissue-based. On the technique in general: In a radioligand displacement assay an active substance lowers the binding of a labelled ligand.
In test [5] the test system is Mus musculus. Nature of the test: Inhibition of nicotine-induced antinociception in sc dosed acute pain mouse model by tail flick method. In kind it is functional.

Sequence of Neuronal acetylcholine receptor; alpha4/beta2 (P09483 whole entry): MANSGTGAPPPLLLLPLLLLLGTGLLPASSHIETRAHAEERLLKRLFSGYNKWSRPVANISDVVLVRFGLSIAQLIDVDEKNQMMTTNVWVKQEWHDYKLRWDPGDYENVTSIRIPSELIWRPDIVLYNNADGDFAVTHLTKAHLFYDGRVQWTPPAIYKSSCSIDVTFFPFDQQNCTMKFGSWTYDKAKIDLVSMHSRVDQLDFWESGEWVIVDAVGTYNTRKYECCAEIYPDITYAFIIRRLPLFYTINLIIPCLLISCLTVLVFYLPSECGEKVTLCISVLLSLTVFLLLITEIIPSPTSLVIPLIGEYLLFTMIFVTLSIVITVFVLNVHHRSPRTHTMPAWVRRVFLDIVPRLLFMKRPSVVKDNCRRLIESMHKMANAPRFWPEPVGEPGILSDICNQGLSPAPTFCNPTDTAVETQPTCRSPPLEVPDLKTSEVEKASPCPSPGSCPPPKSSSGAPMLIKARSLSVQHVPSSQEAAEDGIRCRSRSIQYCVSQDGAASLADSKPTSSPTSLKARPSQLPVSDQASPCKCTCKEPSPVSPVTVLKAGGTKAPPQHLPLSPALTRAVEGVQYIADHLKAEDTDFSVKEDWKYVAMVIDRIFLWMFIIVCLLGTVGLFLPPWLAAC
Sequence of Neuronal acetylcholine receptor; alpha4/beta2 (P12390 whole entry): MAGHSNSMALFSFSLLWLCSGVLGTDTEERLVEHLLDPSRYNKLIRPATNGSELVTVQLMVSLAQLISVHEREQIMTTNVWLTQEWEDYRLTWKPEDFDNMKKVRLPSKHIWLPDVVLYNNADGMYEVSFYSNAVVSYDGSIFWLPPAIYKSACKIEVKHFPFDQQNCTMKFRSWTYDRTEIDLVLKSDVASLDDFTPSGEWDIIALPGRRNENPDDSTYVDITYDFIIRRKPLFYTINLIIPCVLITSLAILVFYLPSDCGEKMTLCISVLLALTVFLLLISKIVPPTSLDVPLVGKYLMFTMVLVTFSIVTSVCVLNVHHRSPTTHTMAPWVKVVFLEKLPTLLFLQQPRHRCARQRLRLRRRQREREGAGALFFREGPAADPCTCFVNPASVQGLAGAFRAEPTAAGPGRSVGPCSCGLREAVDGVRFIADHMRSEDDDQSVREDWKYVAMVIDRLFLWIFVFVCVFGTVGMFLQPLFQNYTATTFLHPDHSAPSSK

For `Cl.O=[N+]([O-])c1cccc(-c2cc(C3CC4CCC3N4)cnc2F)c1` (racemic), the values for the Activity with Mus musculus [1] and in the test on Mus musculus [3] were 5% and 20%, respectively. Moreover, the AD50 turned out to be 0.13 mg/kg in the test on Mus musculus [2] and 0.0002 mg/kg in the test on Mus musculus [5]. This compound also had an inhibitory constant (Ki) in test [4] of 0.053 nM.

As usually defined, the Ki is the equilibrium dissociation constant of an inhibitor or competing ligand from its target. A low value points to tighter binding.
